Publication PMC11532418 (Scientific Reports, 2024)

Experiments:
DPP4 enzyme [1] = target: T1, DPP4 enzyme (Homo sapiens, UniProt P27487); assay: biochemical; conditions: read-out: % DPP4 Enzyme Inhibition, at 20 µM
NIH/3T3 = assay: MTT cytotoxic bioassay on normal cell line; assay type: cell-based; conditions: Mus musculus, NIH3T3, 72 h, read-out: IC50 ± SD
Method in brief: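 NIH/3T3 fibroblasts were grown in high-glucose DMEM with 10% FBS and 1% penicillin-streptomycin under humidified 5% CO2. 1.0 × 10^4 cells/well were precultured for 16 h, then exposed for 72 h in fresh medium (reference drug at 1–200 µM). MTT (0.50 mg/ml final) was added for 4 h, and formazan was dissolved in DMSO. A570 − A630 gave % viability. IC50 is mean ± SD of three independent experiments.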

DPP4 enzyme [2] = target: T1, DPP4 enzyme; assay: Kinetic study of DPP4 inhibition; assay type: biochemical
Method in brief: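 DPP4 inhibition kinetics with fluorogenic substrate H-Gly-Pro-AMC at different substrate-to-enzyme concentration ratios, test compound at four concentrations (0.5, 5, 25 and 50 µM). Double-reciprocal plots of 1/velocity vs 1/[substrate] fitted by weighted least squares, assuming velocity variance is a constant percentage of v. Lineweaver–Burk slopes were replotted against inhibitor concentration, and Ki was taken as the negative X-axis intercept.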

T1 sequence (P27487 whole entry): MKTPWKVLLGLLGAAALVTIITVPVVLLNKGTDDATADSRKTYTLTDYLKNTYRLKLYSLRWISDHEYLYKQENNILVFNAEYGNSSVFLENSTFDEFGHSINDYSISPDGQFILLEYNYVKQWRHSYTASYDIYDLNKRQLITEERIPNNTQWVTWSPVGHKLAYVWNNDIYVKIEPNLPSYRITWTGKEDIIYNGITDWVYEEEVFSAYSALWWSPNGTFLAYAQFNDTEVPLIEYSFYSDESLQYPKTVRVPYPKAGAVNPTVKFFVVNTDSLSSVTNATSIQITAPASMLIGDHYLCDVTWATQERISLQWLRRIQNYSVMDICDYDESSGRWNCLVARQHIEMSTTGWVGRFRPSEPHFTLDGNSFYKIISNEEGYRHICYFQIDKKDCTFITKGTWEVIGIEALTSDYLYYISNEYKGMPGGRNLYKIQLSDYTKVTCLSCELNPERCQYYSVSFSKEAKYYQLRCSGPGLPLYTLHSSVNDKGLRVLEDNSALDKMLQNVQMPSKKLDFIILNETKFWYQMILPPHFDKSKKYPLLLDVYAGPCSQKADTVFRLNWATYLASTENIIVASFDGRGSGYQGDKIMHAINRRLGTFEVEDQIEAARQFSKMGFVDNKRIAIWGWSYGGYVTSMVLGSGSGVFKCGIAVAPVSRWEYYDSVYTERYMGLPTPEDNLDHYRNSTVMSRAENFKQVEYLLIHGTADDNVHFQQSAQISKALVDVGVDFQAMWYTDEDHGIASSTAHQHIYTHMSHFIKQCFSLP

## Cn1c(=O)cc(N2CCC(N)CC2)n(Cc2nc3ccc(Br)cc3c(=O)n2-c2ccc(Br)cc2)c1=O [9j, 6-(4-Aminopiperidin-1-yl)-1-((6-bromo-3-(4-bromophenyl)-4-oxo-3,4-dihydroquinazolin-2-yl)methyl)-3-methylpyrimidine-2,4(1 H,3 H)-dione]
DPP4 enzyme [1]
  inhibition at 20 µM: > 50%
NIH/3T3
  IC50: 91 ± 1.98 µM

## Cn1c(=O)cc(N2CCC(N)CC2)n(Cc2nc3ccc(Br)cc3c(=O)n2-c2ccc(F)cc2)c1=O [9h, 6-(4-Aminopiperidin-1-yl)-1-((6-bromo-3-(4-fluorophenyl)-4-oxo-3,4-dihydroquinazolin-2-yl)methyl)-3-methylpyrimidine-2,4(1 H,3 H)-dione]
NIH/3T3
  IC50: 89.7 ± 3.76 µM

## Cn1c(=O)cc(N2CCC(N)CC2)n(Cc2nc3ccc(Br)cc3c(=O)n2-c2ccc(Cl)cc2)c1=O [9i, 6-(4-Aminopiperidin-1-yl)-1-((6-bromo-3-(4-chlorophenyl)-4-oxo-3,4-dihydroquinazolin-2-yl)methyl)-3-methylpyrimidine-2,4(1 H,3 H)-dione]
NIH/3T3
  IC50: 76.9 ± 2.58 µM
DPP4 enzyme [2]
  Ki: 12 µM
DPP4 enzyme [2]; Lineweaver-Burk plot
  type of inhibition: competitive

## Cn1c(=O)cc(N2CCC(N)CC2)n(Cc2nc3ccccc3c(=O)n2-c2ccc(Cl)cc2)c1=O [9c, 6-(4-Aminopiperidin-1-yl)-1-((3-(4-chlorophenyl)-4-oxo-3,4-dihydroquinazolin-2-yl)methyl)-3-methylpyrimidine-2,4(1 H,3 H)-dione]
DPP4 enzyme [1]
  inhibition at 20 µM: > 50%
NIH/3T3
  IC50: 72.2 ± 3.91 µM

## Cn1c(=O)cc(N2CCC(N)CC2)n(Cc2nc3ccc(Br)cc3c(=O)n2-c2cccc(F)c2)c1=O [9k, 6-(4-Aminopiperidin-1-yl)-1-((6-bromo-3-(3-fluorophenyl)-4-oxo-3,4-dihydroquinazolin-2-yl)methyl)-3-methylpyrimidine-2,4(1 H,3 H)-dione]
NIH/3T3
  IC50: 68.4 ± 3.01 µM

## Cn1c(=O)cc(N2CCC(N)CC2)n(Cc2nc3ccccc3c(=O)n2-c2ccccc2)c1=O [9a, 6-(4-Aminopiperidin-1-yl)-3-methyl-1-((4-oxo-3-phenyl-3,4-dihydroquinazolin-2-yl)methyl)pyrimidine-2,4(1 H,3 H)-dione]
NIH/3T3
  IC50: 88.1 ± 3.22 µM

## Cn1c(=O)cc(N2CCC(N)CC2)n(Cc2nc3ccc(Br)cc3c(=O)n2-c2cccc(Br)c2)c1=O [9l, 6-(4-Aminopiperidin-1-yl)-1-((6-bromo-3-(3-bromophenyl)-4-oxo-3,4-dihydroquinazolin-2-yl)methyl)-3-methylpyrimidine-2,4(1 H,3 H)-dione]
NIH/3T3
  IC50: 78.1 ± 2.95 µM

## Cn1c(=O)cc(N2CCC(N)CC2)n(Cc2nc3ccccc3c(=O)n2-c2ccc(F)c(Cl)c2)c1=O [9f, 6-(4-Aminopiperidin-1-yl)-1-((3-(3-chloro-4-fluorophenyl)-4-oxo-3,4-dihydroquinazolin-2-yl)methyl)-3-methylpyrimidine-2,4(1 H,3 H)-dione]
NIH/3T3
  IC50: 43.4 ± 1.02 µM

## Cn1c(=O)cc(N2CCC(N)CC2)n(Cc2nc3ccccc3c(=O)n2-c2cccc(C(F)(F)F)c2)c1=O [9e, 6-(4-Aminopiperidin-1-yl)-3-methyl-1-((4-oxo-3-(3-(trifluoromethyl)phenyl)-3,4-dihydroquinazolin-2-yl)methyl)pyrimidine-2,4(1 H,3 H)-dione]
NIH/3T3
  IC50: 81.5 ± 5.94 µM

## N[C@@H](CC(=O)N1CCn2c(nnc2C(F)(F)F)C1)Cc1cc(F)c(F)cc1F [Sitagliptin, reference compound]
NIH/3T3
  IC50: 111 ± 5.85 µM

## Cc1ccc(-n2c(Cn3c(N4CCC(N)CC4)cc(=O)n(C)c3=O)nc3ccccc3c2=O)cc1 [9d, 6-(4-Aminopiperidin-1-yl)-3-methyl-1-((4-oxo-3-(p-tolyl)-3,4-dihydroquinazolin-2-yl)methyl)pyrimidine-2,4(1 H,3 H)-dione]
NIH/3T3
  IC50: 39.3 ± 1.05 µM

## Cn1c(=O)cc(N2CCC(N)CC2)n(Cc2nc3ccc(Br)cc3c(=O)n2-c2ccccc2)c1=O [9g, 6-(4-Aminopiperidin-1-yl)-1-((6-bromo-4-oxo-3-phenyl-3,4-dihydroquinazolin-2-yl)methyl)-3-methylpyrimidine-2,4(1 H,3 H)-dione]
NIH/3T3
  IC50: 102 ± 4.05 µM

## Cn1c(=O)cc(N2CCC(N)CC2)n(Cc2nc3ccccc3c(=O)n2-c2ccc(F)cc2)c1=O [9b, 6-(4-Aminopiperidin-1-yl)-1-((3-(4-fluorophenyl)-4-oxo-3,4-dihydroquinazolin-2-yl)methyl)-3-methylpyrimidine-2,4(1 H,3 H)-dione]
NIH/3T3
  IC50: 62.9 ± 1.98 µM
